# High-throughput results (PubChem)
# Rows were chosen to be rich in hits. Some 2.5% of all compounds tested hit in one or more screens of this group.
# SENP1 inh = blocks the human SENP1 SUMO protease catalytic domain; Q9P0U3; recombinant SENP1 catalytic domain, CyPet-SUMO1-YPet FRET cleavage; inhibition, % at 10 µM; 360,000 compounds, 0.21% hits;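 active = inhibition at least 30% at 10 µM, raw YFP signal under a set limit, fluorescence ratio 0.5 to 1.5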
#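 Test system: hSENP1 catalytic domain, recombinant; Amount: 20 pM final SENP1 enzyme; Medium: Tris pH 8 buffer plus EDTA, NaCl, BME, BSA, NP40, catalase; Schedule: 50 min enzyme reaction, room temperature, light-protected; Technique: FRET fluorescence in CFP and YFP emission channels; Controls: no-enzyme wells low, DMSO-plus-enzyme wells high control.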
# SENP7 block = blocks the human protease SENP7. Q9BQF6. 330,000 compounds, 1.5% hits. inhibition, % at 5 µM. recombinant SENP7, Z-RLRGG-aminoluciferin luminescence, 40 min;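 active = inhibition above about 50% at the single test dose, limit read from the data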
# SENP8 block-1 = blocks human SENP8 cleavage of Nedd8 substrate. 360,000 compounds, 0.64% hits. recombinant SENP8, Nedd8 substrate fluorescence. Q96LD8. inhibition, % at 20 µM; in the data active = inhibition mostly above about 40%, no sharp cut-off; inactive = mostly below about 27%
# SENP8 block-2 = SENP8 protease inhibition; purified SENP8, Z-RLRGG-aminoluciferin cleavage, luminescence; inhibition, % at 10 µM; 330,000 compounds, 1.2% hits; Q96LD8; in the data active = inhibition above about 50%
# SENP6 inh = blocks the human protease SENP6. Recombinant SENP6 catalytic domain, aminoluciferin luminescence. inhibition, % at 10 µM. 330,000 compounds, 1.8% hits;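 active = inhibition above about 50% at the single tested dose, limit read from the data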
# Target sequence (Q9GZR1 628-1112 limits assumed): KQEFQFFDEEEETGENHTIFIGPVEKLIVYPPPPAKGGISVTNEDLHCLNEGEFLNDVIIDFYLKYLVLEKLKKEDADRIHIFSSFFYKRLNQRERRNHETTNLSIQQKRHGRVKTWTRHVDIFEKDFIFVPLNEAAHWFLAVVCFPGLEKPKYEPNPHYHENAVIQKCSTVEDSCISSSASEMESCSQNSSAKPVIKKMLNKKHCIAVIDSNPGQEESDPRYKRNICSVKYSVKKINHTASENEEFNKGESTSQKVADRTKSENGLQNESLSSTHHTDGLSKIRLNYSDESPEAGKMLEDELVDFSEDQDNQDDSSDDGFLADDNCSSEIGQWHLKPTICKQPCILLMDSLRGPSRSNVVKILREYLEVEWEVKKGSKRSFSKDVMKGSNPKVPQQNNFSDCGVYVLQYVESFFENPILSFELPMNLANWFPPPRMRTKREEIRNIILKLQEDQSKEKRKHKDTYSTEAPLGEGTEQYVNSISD
# SENP8 confirm = confirmation of human SENP8 protease inhibitors; shares compounds with SENP7 block; 6,200 compounds, 40% hits; Recombinant SENP8, Z-RLRGG-aminoluciferin luminescence, 60 min; AID 488912; inhibition, % at 12.5 µM;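 active = mean inhibition across replicates above about 50%, limit read from the data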
# SENP6 confirm = human SENP6 inhibition, confirmed. shares compounds with SENP7 block. recombinant SENP6, Z-RLRGG-aminoluciferin luminescence. inhibition, % at 12.5 µM. 6,200 compounds, 58% hits. AID 488915
# SENP7 confirm = human SENP7 inhibition, confirmed | shares compounds with SENP7 block | recombinant SENP7, Z-RLRGG-aminoluciferin luminescence, 40 min | inhibition, % at 12.5 µM | 6,200 compounds, 69% hits | AID 488917
# Casp3 SENP sel = caspase-3 inhibition (SENP selectivity assay). shares compounds with SENP7 block. purified caspase-3, Z-DEVD-aminoluciferin luminescence, 60 min. inhibition, % at 12.5 µM. 6,200 compounds, 60% hits. AID 488918;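 active = mean inhibition above about 50%, limit read from the data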
# Luc interf = interferes with luciferase luminescence in SENP counter-screen; 6,200 compounds, 39% hits; AID 488919; Pre-incubated SENP8/Z-RLRGG-aminoluciferin, luciferase luminescence interference; shares compounds with SENP7 block; inhibition, % at 12.5 µM;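 active = mean inhibition above about 50% when retested at one dose, limit read from the data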
# Hits are given with their value; . = inactive; / = no result given.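 Rule for the calls, unless noted: active = mean inhibition above about 50% in the one-dose retest (limit read from the data); inactive = the rest.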
SMILES,SENP1 inh,SENP7 block,SENP8 block-1,SENP8 block-2,SENP6 inh,SENP8 confirm,SENP6 confirm,SENP7 confirm,Casp3 SENP sel,Luc interf
Cc1ccc(C)c(-c2nc3ccc(N)cc3[nH]2)c1,.,.,.,.,.,/,/,/,/,/
CC1COC(=O)C(NNc2ccc(Cl)c(Cl)c2)=N1 (stereo unspecified),.,.,.,.,.,/,/,/,/,/
CCCCN(C(=O)NC(=O)Nc1ccccc1OC)S(C)(=O)=O,.,56,.,.,.,.,.,.,.,.
CC(C)Oc1ccccc1C1NC(=O)CCC1[N+](=O)[O-] (stereo unspecified),.,.,.,.,.,/,/,/,/,/
O=C(Nc1c(-c2ccc(Cl)cc2)[nH][nH]c1=O)c1ccccc1Cl,.,/,.,/,/,/,/,/,/,/
CC(=O)Nc1cccc(NC(=S)Nc2cccc3ccccc23)c1,.,.,.,.,.,/,/,/,/,/
CCOC(=O)N1CCN(C(=O)Nc2ccc3oc(C)nc3c2)CC1,.,.,.,.,.,/,/,/,/,/
CC1(C)CC(=O)c2c(O)c(-c3ccccc3)c(=O)n(-c3ccccc3)c2C1,.,.,.,.,.,/,/,/,/,/
CCN(c1ccccc1)c1cc2ccccc2c(=O)[nH]1,.,86,.,92,88,.,61,.,.,.
O=c1c2ccc(F)cc2sn1-c1ccccc1,.,/,.,/,/,/,/,/,/,/
O=C(Nc1ccc(Cl)cc1Cl)C1=Cc2ccccc2OC1,.,50.9,.,.,.,.,.,.,.,.
O=C(Nc1ccc(C(=O)N2CCCC2)cc1)c1ccc2c(c1)OCO2,.,91,.,80,87,83,86,99,96,89
N/C(=N\OC(=O)c1ccc(F)cc1)c1nonc1N,.,98.5,.,94.0,95.6,97.5,98.1,102.4,97.9,87.3
CN(C)c1ccc(-c2nc3cc(N)ccc3o2)cc1,.,95,.,91,93,85,94,100,91,79
c1ccc2nc(-c3nc4ccccc4o3)ccc2c1,.,99.9,.,96.9,98.4,98.0,99.8,102.2,98.6,94.8
O=C(Nc1ccc(OC(=O)c2cccs2)cc1)c1ccco1,.,82,.,67,87,72,72,94,77,.
O=S(=O)(O)c1ccc(N=NNc2ccc(Br)cc2)cc1,.,90,.,90,89,91,91,99,85,93
O=C(NCC1CCCO1)c1cc(Br)c(Br)s1 (stereo unspecified),.,.,.,.,.,/,/,/,/,/
Cc1nc2ccc(NC(=O)c3ccc(Cl)c([N+](=O)[O-])c3)cc2s1,.,.,.,.,.,/,/,/,/,/
Cc1cc(NC(=O)c2cccnc2Cl)ccc1NC(=O)c1cc2ccccc2o1,.,.,.,.,.,/,/,/,/,/
Cc1ccc(C(=O)C[n+]2ccccc2)cc1,.,.,.,.,.,/,/,/,/,/
CCCn1c(N)c(N(CCOC)C(=O)c2ccc(S(=O)(=O)N3CCOCC3)cc2)c(=O)[nH]c1=O,.,/,.,/,/,/,/,/,/,/
O=C(OCC(=O)N1CCC(c2ccccc2)=N1)c1ccc([N+](=O)[O-])s1,.,.,.,62.7,55.7,.,74.2,.,.,.
COc1ccc(NC(=S)Nc2cccc3ccccc23)cc1OC,.,62.9,.,77.5,88.2,.,.,.,.,.
O=C1c2ccccc2C(=O)N1Cc1ccco1,.,.,.,.,.,/,/,/,/,/
SMILES,SENP1 inh,SENP7 block,SENP8 block-1,SENP8 block-2,SENP6 inh,SENP8 confirm,SENP6 confirm,SENP7 confirm,Casp3 SENP sel,Luc interf
CCOC(=O)C1=C(COC(=O)c2ccco2)NC(=O)NC1CC (stereo unspecified),.,.,.,.,.,/,/,/,/,/
Cc1ccc(C2=NN(S(C)(=O)=O)C(c3cccs3)C2)cc1 (stereo unspecified),.,52,.,54,74,68,64,87,75,67
COc1c(O)cc2oc(-c3ccc(O)cc3)cc(=O)c2c1O,.,59,.,.,57,63,60,88,71,71
CCCc1cc(C(=O)Nc2ccc(CC)cc2)no1,.,.,.,.,.,/,/,/,/,/
O=C(c1ccc(-c2nc3ccccc3s2)o1)N1CCN(c2ccccc2O)CC1,.,.,.,.,.,/,/,/,/,/
O=C1c2ccccc2C(=O)C1c1ccc(Cl)cc1,.,.,.,77,82,89,92,99,89,88
CCC(CO)Oc1cc(NCc2ccc(C)cc2)c2ncn(C(C)C)c2c1 (stereo unspecified),.,.,.,.,.,/,/,/,/,/
COC(=O)c1cccc(N(CC(=O)NC2CCCCC2)C(=O)CNC(=O)c2cccs2)c1,.,.,.,.,.,/,/,/,/,/
Cc1ccc2nc(-c3cc(N)cc(N)c3)oc2c1,.,.,.,.,.,/,/,/,/,/
CC(C)(C)NC(=O)CN(CCc1ccccc1)C(=O)c1csnn1,.,.,.,.,.,/,/,/,/,/
Cc1oc2ccc(OCc3cccc(Cl)c3)cc2c1C(=O)O,.,.,.,71,75,.,.,.,.,.
CC(C)c1nc2cc(C(=O)N3CCNC(=O)C3c3cccc(F)c3)ccc2o1 (stereo unspecified),.,.,.,.,.,/,/,/,/,/
O=c1c(Cl)c(NCCCO)cnn1-c1nc2ccccc2[nH]1,.,69.0,.,.,62.0,58.8,56.5,84.9,89.1,.
O=C(Nc1cccc([N+](=O)[O-])c1)c1[nH]ncc1Cl,.,81,.,74,81,67,61,91,77,54
C(=C\c1nc2ccccc2[nH]1)/c1ccccc1,.,100,.,97,94,98,99,103,98,92
Cc1ccc(/C=N/NC(=O)c2nn(C)cc2Cl)cc1,.,.,.,.,.,/,/,/,/,/
O=C(NC1CCCCC1)C1CC(=O)N(c2cccc([N+](=O)[O-])c2)C1 (stereo unspecified),.,.,.,.,.,/,/,/,/,/
Cc1cccc(Nc2nc(NCCCN3CCOCC3)nc(N)c2[N+](=O)[O-])c1,.,.,.,.,.,/,/,/,/,/
O=c1[nH]c(/C=C/c2ccccc2F)nc2ccccc12,.,96,.,83,92,76,79,89,91,.
CC(=O)c1cnc2cc(-c3ccc(Cl)cc3)nn2c1C,.,.,.,.,.,/,/,/,/,/
O=c1c2ccccc2nnn1CSc1ccccc1,.,78,.,75,87,81,81,96,88,85
O=S(=O)(Nc1ccc(-c2nc3cccnc3s2)cc1)c1cccs1,.,.,.,.,65,.,.,.,.,.
O=C(Nc1cccc(NC(=O)c2cccs2)c1)c1ccc2c(c1)OCCO2,.,.,.,.,.,/,/,/,/,/
